# Measurements from different studies.
# Lines come from different studies, so protocols differ.
# Organism: Acinetobacter baumannii
# Read-out: microbial growth
SMILES,technique,strain,time,notes,MIC
CN(C)[C@@H]1C(O)=C(C(N)=O)C(=O)[C@@]2(O)C(O)=C3C(=O)c4c(O)c(-c5ccccc5)nc(Cl)c4C[C@H]3C[C@@H]12.Cl,broth dilution,ATCC19606,,,16 µg/mL
CCCCCCC/C=C/C(=O)N1C(=O)/C(=C(\O)c2ccccc2)C(=O)C1CC(C)C (stereo not drawn),,ATCC19606,,,> 200 µg/mL
CC(C)CNc1nc(Cl)c2c(c1O)C(=O)C1=C(O)[C@]3(O)C(=O)C(C(N)=O)=C(O)[C@@H](N(C)C)[C@@H]3C[C@@H]1C2.Cl.Cl.Cl,broth dilution,ATCC19606,,,2 µg/mL
CCCCCCC/C=C/C(=O)N1C(=O)/C(=C(/C)O)C(=O)C1CCCCN (stereo not drawn),,ATCC19606,,,> 200 µg/mL
COc1c2c(c(O)c3cc(F)ccc13)C(=O)C1=C(O)[C@]3(O)C(=O)C(C(N)=O)=C(O)[C@@H](N(C)C)[C@@H]3C[C@@H]1C2,broth dilution,ATCC19606,,,2 µg/mL
CC1(C)S[C@@H]2[C@H](NC(=O)C(C(=O)O)c3ccccc3)C(=O)N2[C@H]1C(=O)O (stereo partly drawn),broth dilution,,,,44.3 µM
CNc1nc(Cl)c2c(c1O)C(=O)C1=C(O)[C@]3(O)C(=O)C(C(N)=O)=C(O)[C@@H](N(C)C)[C@@H]3C[C@@H]1C2.Cl.Cl.Cl,broth dilution,ATCC19606,,,0.031 µg/mL
O=[N+]([O-])c1ccc(O)c2ncccc12,,19606,,,1.56 µM
O=C(O)c1ccc(-n2cc(/C=N/Nc3cccc(Br)c3)c(-c3cccc(F)c3)n2)cc1,,ATCCBAA1605,,,12.5 µg/mL
NC1CCCCc2c1[nH]c1cc(Cl)c(Cl)cc21 (stereo not drawn),broth dilution,ATCC19606,,,8 µg/mL
N=C(N)NN=Cc1ccc(OC/C=C\COc2ccc(C=NNC(=N)N)cc2)cc1,,ATCC19606,16 h,,≤ 51 µg/mL
O=C(CCCCCCCCCC[P+](c1ccccc1)(c1ccccc1)c1ccccc1)Nc1cc(O)c(O)c(O)c1.[Br-],broth dilution,ATCC19606,18 h,,> 32 µg/mL
CN(C)c1ccc(O)c2c1C[C@H]1C[C@H]3[C@H](N(C)C)C(O)=C(C(N)=O)C(=O)[C@@]3(O)C(O)=C1C2=O,broth dilution,ATCC19606,,,≤ 0.125 µg/mL
N#Cc1ccc(N/N=C/c2cn(-c3ccc(C(=O)O)cc3)nc2-c2ccc(F)cc2)cc1,,ATCCBAA1605,,,> 25 µg/mL
N=C(N)c1ccc(OCc2ccc(Br)cc2COc2ccc(C(=N)N)cc2)cc1,broth dilution,ATCC17978,,,> 200 µg/mL
CNC(C)C1CCC(N)C(OC2C(N)CC(N)C(OC3OCC(C)(O)C(NC)C3O)C2O)O1 (stereo not drawn),broth dilution,ATCC19606,,,0.5 µg/mL
CN(C)[C@@H]1C(O)=C(C(N)=O)C(=O)[C@@]2(O)C(O)=C3C(=O)c4c(O)c(N)nc(F)c4C[C@H]3C[C@@H]12.Cl.Cl,broth dilution,ATCC19606,,,0.5 µg/mL
N=C(N)c1ccc(OCc2ccc(-c3ccccc3)cc2COc2ccc(C(=N)N)cc2)cc1,broth dilution,ATCC17978,,,> 200 µg/mL
CN[C@@H]1[C@@H](O)[C@@H](O[C@@H]2[C@@H](O)[C@H](O[C@H]3OC(CNCCO)=CC[C@H]3N)[C@@H](N)C[C@H]2NC(=O)[C@@H](O)CCN)OC[C@]1(C)O,,,,,2 µg/mL
C/C(=C\c1ccc(O)cc1)C(=O)Nc1ccc(C(=O)N[C@@H](CC(N)=O)C(=O)Nc2ccc(C(=O)Nc3ccc(C(=O)Nc4ccc(C(=O)O)cc4)c(O)c3OC(C)C)cc2)cc1,,DSM30008,,,0.25 µg/mL
O=C(O)c1ccc(-n2cc(/C=N/Nc3ccc(Br)cc3)c(-c3ccc4ccccc4c3)n2)cc1,,ATCCBAA1605,,,12.5 µg/mL
NCC[C@H](O)C(=O)N[C@@H]1C[C@H](N)[C@@H](O[C@H]2O[C@H](CN)[C@@H](O)[C@H](O)[C@H]2O)[C@H](O)[C@H]1O[C@H]1O[C@H](CO)[C@@H](O)[C@H](N)[C@H]1O,,,,,2 µg/mL
NCCCNC1CCCCc2c1[nH]c1ccc(Br)cc21 (stereo not drawn),broth dilution,ATCC19606,,,32 µg/mL
O=C(CCc1ccc(O)c(O)c1)NCCCCCCCC[P+](c1ccccc1)(c1ccccc1)c1ccccc1.[Br-],broth dilution,ATCC19606,18 h,,> 32 µg/mL
CCCCCCC/C=C/C(=O)N1C(=O)/C(=C(\O)c2ccc(O)cc2)C(=O)C1CC(C)C (stereo not drawn),,ATCC19606,,,> 200 µg/mL
O=C(CCCCCC[P+](c1ccccc1)(c1ccccc1)c1ccccc1)Nc1ccc(O)c(O)c1.[Br-],broth dilution,ATCC19606,18 h,,> 32 µg/mL
NC[C@H]1O[C@H](O[C@H]2[C@H](O)[C@@H](O[C@H]3O[C@H](CO)[C@@H](O)[C@H](N)[C@H]3O)[C@H](N)C[C@@H]2N)[C@H](N)C[C@@H]1O,broth dilution,,,clinical isolate,> 200 µM
CO[C@H]1/C=C/O[C@@]2(C)Oc3c(C)c(O)c4c(O)c(c(/C=N/N5CCN(C)CC5)c(O)c4c3C2=O)NC(=O)/C(C)=C\C=C\[C@H](C)[C@H](O)[C@@H](C)[C@@H](O)[C@@H](C)[C@H](OC(C)=O)[C@@H]1C,,NCTC13301,,,4 µg/mL
O=C(CCCCCCCC[P+](c1ccccc1)(c1ccccc1)c1ccccc1)Nc1ccc(O)c(O)c1.[Br-],broth dilution,ATCC19606,18 h,,> 32 µg/mL
NC1CCCCc2c1[nH]c1ccc(Cl)c(Cl)c21 (stereo not drawn),broth dilution,ATCC19606,,,16 µg/mL
CN(C)[C@@H]1C(O)=C(C(N)=O)C(=O)[C@@]2(O)C(O)=C3C(=O)c4c(cc5ccc(-c6ccccc6)cc5c4O)C[C@H]3C[C@@H]12,broth dilution,ATCC19606,,,32 µg/mL
CC(C)CCNc1nc(Cl)c2c(c1O)C(=O)C1=C(O)[C@]3(O)C(=O)C(C(N)=O)=C(O)[C@@H](N(C)C)[C@@H]3C[C@@H]1C2.Cl.Cl.Cl,broth dilution,ATCC19606,,,4 µg/mL
CN[C@H](CC(C)C)C(=O)N[C@H]1C(=O)N[C@@H](CC(N)=O)C(=O)N[C@H]2C(=O)N[C@H]3C(=O)N[C@H](C(=O)N[C@H](C(=O)O)c4cc(O)cc(O)c4-c4cc3ccc4O)[C@H](O)c3ccc(c(Cl)c3)Oc3cc2cc(c3O[C@@H]2O[C@H](CO)[C@@H](O)[C@H](O)[C@H]2O[C@H]2C[C@](C)(N)[C@H](O)[C@H](C)O2)Oc2ccc(cc2Cl)[C@H]1O,broth dilution,BAA747,,,> 128 µM
O=[N+]([O-])c1ccc(/C=N/Nc2nc(Nc3ccccc3)nc(N3CCOCC3)n2)o1,,,,,> 120 µM
CCCCCCC/C=C/C(=O)N1C(=O)/C(=C(\O)C2CCNCC2)C(=O)C1CC(C)C (stereo not drawn),,ATCC19606,,,50 µg/mL
CN(Cc1ccc2cc3c(c(O)c2c1)C(=O)C1=C(O)[C@]2(O)C(=O)C(C(N)=O)=C(O)[C@@H](N(C)C)[C@@H]2C[C@@H]1C3)c1ccccc1,broth dilution,ATCC19606,,,32 µg/mL
N=C(N)c1ccc(OCc2cccc(COc3ccc(C(=N)N)cc3)c2)cc1,broth dilution,ATCC17978,,,> 200 µg/mL
C/C(O)=C1\C(=O)C(CC(C)C)N(C(=O)C=Cc2ccccc2)C1=O (stereo not drawn),,ATCC19606,,,> 200 µg/mL
CN(C)c1cc(NC(=O)CNC(C)(C)C)c(O)c2c1C[C@H]1C[C@H]3[C@H](N(C)C)C(O)=C(C(N)=O)C(=O)[C@@]3(O)C(O)=C1C2=O,,ATCC19606,,,1.2 µg/mL
